Source: ChEMBL document CHEMBL1126843, “Non-amine based analogues of lavendustin A as protein-tyrosine kinase inhibitors” (J Med Chem, 1993)

How the values were obtained:
[1] = (§1) Inhibition of c-erb B-2/HER2/neu receptor; assay type: functional
Method in brief: (§2)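 HER2/neu immunoprecipitated from SK-BR-3 breast cancer cells (1-2 × 10^6 cells per assay) on plates coated with goat anti-mouse Ig and anti-HER2 mAb (20 μg/mL), blocked with gelatin/glycine. Lysates bound overnight on ice, then washed. Kinase reaction in 25 mM HEPES pH 7.2, 3 mM MnCl2, 20 mM MgCl2, 0.1% NP-40 and 1 µCi [γ-32P]ATP, 20 min at 25 °C. Products run on 7.5% reducing SDS-PAGE; inhibition calculated from densitometric band densities.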

[2] = target: Tyrosine-protein kinase Lck (Homo sapiens, UniProt P06239); assay: Inhibition of p56lck autophosphorylation; assay type: functional
Chain of Tyrosine-protein kinase Lck (P06239 whole entry): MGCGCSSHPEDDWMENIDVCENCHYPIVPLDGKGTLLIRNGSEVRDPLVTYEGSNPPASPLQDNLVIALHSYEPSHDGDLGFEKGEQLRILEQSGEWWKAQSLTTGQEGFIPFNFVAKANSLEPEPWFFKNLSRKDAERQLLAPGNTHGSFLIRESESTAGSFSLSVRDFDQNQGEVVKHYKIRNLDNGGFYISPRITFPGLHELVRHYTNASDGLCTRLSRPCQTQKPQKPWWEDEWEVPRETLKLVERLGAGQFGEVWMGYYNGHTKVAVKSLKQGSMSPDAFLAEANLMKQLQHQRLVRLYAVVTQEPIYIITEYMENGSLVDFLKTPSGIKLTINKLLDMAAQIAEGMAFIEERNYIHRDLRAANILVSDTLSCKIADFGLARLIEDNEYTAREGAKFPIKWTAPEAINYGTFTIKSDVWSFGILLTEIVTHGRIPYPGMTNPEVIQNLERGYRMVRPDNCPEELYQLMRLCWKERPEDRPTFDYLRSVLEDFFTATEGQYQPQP

[3] = Inhibition of epidermal growth factor receptor (EGFR) autophosphorylation; assay type: functional
[4] = as §1; method in brief: as §2
[5] = Inhibition of epidermal growth factor receptor (EGFR)

Structure (SMILES): O=C(O)c1cc(/C=C/c2cc(O)ccc2O)ccc1O
- IC50 [1]: 600 nM
- IC50 [2]: 0.06 µM
- IC50 [3]: 2 µM

Structure (SMILES): O=C(O)c1cc(CCc2ccc(O)c(O)c2)ccc1O
- IC50 [4]: 600 nM
- IC50 [5]: 12 µM
- IC50 [2]: 1 µM

Structure (SMILES): O=C(O)c1cc(/C=C/c2ccc(O)c(O)c2)ccc1O
- IC50 [1]: 200 nM
- IC50 [3]: 5 µM

Structure (SMILES): O=C(O)c1cc(CCc2cc(O)ccc2O)ccc1O
- IC50 [1]: 4000 nM
- IC50 [2]: 1 µM
- IC50 [3]: 20 µM

Structure (SMILES): O=C(O)c1cc(/N=C/c2cc(O)ccc2O)ccc1O
- IC50 [1]: 70000 nM
- IC50 [2]: 85 µM
- IC50 [3]: 9 µM

Structure (SMILES): O=C(O)c1cc(N(Cc2ccccc2O)Cc2cc(O)ccc2O)ccc1O [LAVENDUSTIN A]
- IC50 [1]: 9000 nM
- IC50 [2]: 8 µM
- IC50 [3]: 7 µM

Structure (SMILES): O=C(O)c1cc(NCc2cc(O)ccc2O)ccc1O [LAVENDUSTIN C]
- IC50 [1]: 900 nM
- IC50 [2]: 10 µM
- IC50 [3]: 4 µM
